Assay outcomes as filed in PubChem BioAssay.
DNA FID counter-1 – counter-screen for HCV NS3 helicase inhibitors: DNA intercalator displacement. DNA fluorescent intercalator displacement, fluorescence. inhibition, % at 7.9 µM. 290,000 compounds, 0.17% hits;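 also: higher means more ethidium bromide displaced from hairpin DNA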
HSF1 activator – increases HSF-1 driven luciferase reporter signal | NIH3T3-HGL HSF-1 luciferase reporter, MG132, 8 h; 100% = twice DMSO control signal | activation, % at 9 µM | 300,000 compounds, 1.7% hits;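 active = mean replicate activation of at least 50% with a set share of replicates each reaching 50%; inconclusive = only one of those two conditions met; inactive = mean below 50% and too few replicates reaching it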
core dimer inh – HCV core protein dimerization inhibition; TR-FRET GST/Flag-core106 dimerization, 1536-well; inhibition, % at 5 µM; 300,000 compounds, 0.33% hits; AID 1899;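 active = inhibition above the mean of all tested compounds plus 3 SD, set per screening campaign, cut at about 45% in these data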
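System – GST-tagged and Flag-tagged HCV core protein residues 1-106 · Repeats – one well for each compound · Technique – TR-FRET 671 and 617 nm emission · Doses – one concentration, 5 µM, in 0.5% DMSO · Times – 4 h, 22.5 °C incubation · Also added – Eu donor and XL665 acceptor anti-tag antibodies · Measure – percent inhibition of core106 dimerization signal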
HSP90 inh – inhibitors of HSP90 luciferase refolding in rabbit reticulocyte lysate. luciferase refolding luminescence, 3 h. inhibition, % at 5.6 µM. 290,000 compounds, 0.91% hits. AID 1789;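 active = inhibition above the screen-wide mean plus 3 SD, computed separately per campaign, cut at about 16% in these data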;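 also: inhibitors lower the luminescence because luciferase stays unfolded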
HCV NS3 hel inh – inhibitors of Hepatitis C virus NS3 helicase. NS3 helicase DNA unwinding, Cy5 molecular beacon fluorescence. inhibition, % at 10.9 µM. 290,000 compounds, 0.56% hits. AID 1800;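 active = inhibition above the mean of all tested compounds plus 3 SD, set per campaign, cut at about 35% in these data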
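assay system = NS3 helicase fragment of HCV | buffer or medium = MOPS pH 6.5, MgCl2, DTT, Tween20, BSA | timing = 60 min unwinding reaction at 25 °C after ATP addition | signal = Cy5 beacon fluorescence read at start and 1 h | read-out basis = % inhibition of unwinding | control set = low DMSO, high thioflavine S at 110 µM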
HSF1 inhib – HSF1 inhibition; 300,000 compounds, 0.77% hits; activity change, negative = inhibition, % at 7.5 µM (by protocol); NIH3T3-HGL HSE-luciferase, MG132-induced, luminescence 8 h; stronger effect = lower value;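 active = more than half of replicate wells show activity change below -50%, luminescence cut by over half; inconclusive = some wells, but at most half, below -50%; inactive = no replicate well below -50%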;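 also: luciferase reports HSF-1 transcriptional activity via heat shock element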
NS3 helicase cf – HCV NS3 helicase inhibition, confirmation assay. shares compounds with HCV NS3 hel inh. NS3 helicase DNA unwinding, Cy5 molecular beacon fluorescence. inhibition, % at 10.9 µM. 1,600 compounds, 31% hits. AID 1943;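 active = inhibition above the mean of all tested compounds plus 3 SD, cutoff set per campaign, cut at about 36% in these data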
DNA FID counter-2 – intercalator displacement, NS3 helicase counter-screen. shares compounds with HCV NS3 hel inh. DNA fluorescent intercalator displacement, fluorescence. inhibition, % at 7.9 µM. 1,600 compounds, 4% hits. AID 1945;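 also: higher means more displacement of ethidium bromide from the DNA hairpin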
DNA FID DR – DNA intercalator displacement in dose response; shares compounds with HCV NS3 hel inh; IC50, µM; 120 tested, under 10 active; AID 2172; fluorescent intercalator displacement from DNA, fluorescence; call rule not given here
Numbers stand for hits. An excerpt weighted towards active compounds, which were near 3.9% of everything screened. Rule as the data show it, unless noted: active = inhibition above about 37%; inactive = the rest.

Screening O=C1NC(=S)S/C1=C\c1ccc(SCc2ccco2)o1 returned DNA FID counter-1 inactive, core dimer inh inactive, HSP90 inh inactive, HCV NS3 hel inh 76, NS3 helicase cf 81 and DNA FID counter-2 inactive.
For Cn1nnnc1SCc1nc2scc(-c3ccc(Cl)cc3)c2c(=O)[nH]1 the results were DNA FID counter-1 inactive, HSF1 activator inactive, core dimer inh inactive, HSP90 inh inactive, HCV NS3 hel inh 42, HSF1 inhib inactive, NS3 helicase cf inactive and DNA FID counter-2 inactive.
For CCOC(=O)N1CCN(Cc2nc3c(c(=O)n(C)c(=O)n3C)n2Cc2ccccc2C)CC1 the results were DNA FID counter-1 inactive, HSF1 activator inactive, core dimer inh inactive, HSP90 inh inactive, HCV NS3 hel inh 61, HSF1 inhib inactive, NS3 helicase cf inactive and DNA FID counter-2 inactive.
Screening O=c1cc(CSc2nnnn2-c2ccccc2)[nH]c2[nH]n(-c3ccccc3)c(=O)c12 returned DNA FID counter-1 inactive, HSF1 activator inactive, core dimer inh inactive, HSP90 inh inactive, HCV NS3 hel inh inactive and HSF1 inhib inactive.
`Cc1ccc(CN2CCN(Cc3ccc4c(c3)OCCO4)CC2CCO)cc1` (stereo unspecified) gave DNA FID counter-1 inactive, HSF1 activator inactive, core dimer inh inactive, HSP90 inh inactive, HCV NS3 hel inh inactive and HSF1 inhib inactive.
For COc1ccc(S(=O)(=O)N2CCOC2CNC(=O)C(=O)NCCc2ccccc2)cc1 (stereo unspecified) the results were DNA FID counter-1 inactive, HSF1 activator inactive, core dimer inh inactive, HSP90 inh inactive, HCV NS3 hel inh inactive and HSF1 inhib inactive.
Screening CCOC(=O)C(C(C)=O)c1c(Br)c(O)c(O)c2c(C(=O)c3ccc(C)cc3)coc12 (stereo unspecified) returned DNA FID counter-1 inactive, HSF1 activator inactive, core dimer inh inactive, HSP90 inh inactive, HCV NS3 hel inh 38, HSF1 inhib inactive, NS3 helicase cf inactive and DNA FID counter-2 inactive.
Screening O=c1ccc2c(-c3ccccc3)c3ccc(O)cc3oc-2c1 returned DNA FID counter-1 inactive, HSF1 activator inactive, core dimer inh 66, HSP90 inh inactive, HCV NS3 hel inh 73, HSF1 inhib inactive, NS3 helicase cf 68, DNA FID counter-2 inactive and DNA FID DR inactive.
Screening C=CCSc1n[nH]c(-c2ccc(OC)cc2)n1 returned DNA FID counter-1 inactive, HSF1 activator inactive, core dimer inh inactive, HSP90 inh inactive, HCV NS3 hel inh 39, HSF1 inhib inactive, NS3 helicase cf inactive and DNA FID counter-2 inactive.
Oc1c(Br)cc(Br)c(/C=N/n2c(-c3ccccc3)n[nH]c2=S)c1Br was read as DNA FID counter-1 inactive, HSF1 activator inactive, core dimer inh inactive, HSP90 inh inactive, HCV NS3 hel inh 39.5, HSF1 inhib inactive, NS3 helicase cf 68.8 and DNA FID counter-2 inactive.
`Cc1cc2nc3c(=O)n(CCc4ccccc4)c(=O)[nH]c3nc2cc1N` gave DNA FID counter-1 inactive, HSF1 activator 59.0, core dimer inh inactive, HSP90 inh inactive, HCV NS3 hel inh 38.1, HSF1 inhib inactive, NS3 helicase cf inactive and DNA FID counter-2 inactive.
Screening N#C/C(=C/c1ccc(Br)o1)C(N)=S returned DNA FID counter-1 inactive, HSF1 activator inactive, core dimer inh inactive, HSP90 inh inactive, HCV NS3 hel inh 37, HSF1 inhib inactive, NS3 helicase cf inactive and DNA FID counter-2 inactive.
Screening O=[N+]([O-])c1cc(Br)c(O)c(C=Nc2ccc(N3CCOCC3)cc2)c1 returned DNA FID counter-1 inactive, HSF1 activator inactive, core dimer inh inactive, HSP90 inh inactive, HCV NS3 hel inh 37, HSF1 inhib inactive, NS3 helicase cf inactive and DNA FID counter-2 inactive.
Screening O=C(O)c1cc2nc(-c3cccs3)cc(C(F)(F)F)n2n1 returned DNA FID counter-1 inactive, HSF1 activator inactive, core dimer inh inactive, HSP90 inh inactive, HCV NS3 hel inh 39, HSF1 inhib inactive, NS3 helicase cf inactive and DNA FID counter-2 inactive.
C[C@]12C=CC(=O)C=C1CC[C@@H]1C2C(O)C[C@@]2(C)C1CC[C@]2(O)C(=O)COC(=O)CCC(=O)NC(CC(=O)O)C(=O)O (stereo partly specified) was read as DNA FID counter-1 inactive, HSF1 activator inactive, core dimer inh inactive, HSP90 inh inactive, HCV NS3 hel inh inactive and HSF1 inhib inactive.
Screening CCN(CC)c1ccc(N=Cc2ccccc2[N+](=O)[O-])cc1 returned DNA FID counter-1 inactive, HSF1 activator inactive, core dimer inh inactive, HSP90 inh inactive, HCV NS3 hel inh 41, HSF1 inhib inactive, NS3 helicase cf inactive and DNA FID counter-2 inactive.
For S=c1[nH]nc(-c2ccccc2)n1/N=C/C=C/c1ccco1 the results were DNA FID counter-1 inactive, HSF1 activator inactive, core dimer inh inactive, HSP90 inh inactive, HCV NS3 hel inh 52.2, HSF1 inhib inactive, NS3 helicase cf inactive and DNA FID counter-2 inactive.
`CN(C)CCCNC(=O)c1cc(C(=O)c2ccc(F)cc2)c[nH]1` gave DNA FID counter-1 inactive, HSF1 activator inactive, core dimer inh inactive, HSP90 inh inactive, HCV NS3 hel inh inactive and HSF1 inhib inactive.
`COc1ccc(Nc2nccc3c2ncn3C)cc1` gave HSF1 activator inactive, core dimer inh inactive and HSF1 inhib inactive.
Screening COCCNC(=S)N/N=C(\C)c1ccc(-n2ccnc2)cc1 returned DNA FID counter-1 inactive, HSF1 activator inactive, core dimer inh inactive, HSP90 inh inactive, HCV NS3 hel inh inactive and HSF1 inhib inactive.
`COc1cccc(NC(=O)COc2cc(O)c3c(c2)OC(C)(C)CC3=O)c1` gave DNA FID counter-1 inactive, HSF1 activator inactive, core dimer inh inactive, HSP90 inh inactive, HCV NS3 hel inh 83, HSF1 inhib inactive, NS3 helicase cf inactive and DNA FID counter-2 inactive.
For O=C(NC12CC3CC(CC(C3)C1)C2)c1ccco1 the results were DNA FID counter-1 inactive, HSF1 activator inactive, core dimer inh inactive, HSP90 inh inactive, HCV NS3 hel inh inactive and HSF1 inhib inactive.
For COc1cc(/C=C2\CCC(C3CCCC3)C2=O)cc(OC)c1OC (stereo unspecified) the results were DNA FID counter-1 inactive, HSF1 activator inactive, core dimer inh inactive, HSP90 inh inactive, HCV NS3 hel inh inactive and HSF1 inhib inactive.
For COc1ccc(N2C(=O)C3C(C2=O)C(C(=O)c2ccc(Cl)cc2)N2CCCC32)cc1 (stereo unspecified) the results were DNA FID counter-1 inactive, HSF1 activator inactive, core dimer inh inactive, HSP90 inh inactive, HCV NS3 hel inh 40, HSF1 inhib inactive, NS3 helicase cf inactive and DNA FID counter-2 inactive.
